Only some compounds are listed: those with a hit (about 2.6% of all), similar ones and a draw of the others.
ABCB6 inh 2 = ABCB6 transporter inhibitors, primary screen, K562-ABCB6 cells, flow cytometry, MLPCN library | 0.19% of 360,000 active | K562-ABCB6 porphyrin accumulation, 1 h; hits give low values | fluorescence ratio to DMSO, % at 10 µM;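 active = fluorescence ratio to DMSO below 75%, the collection mean minus 3 SD; inconclusive = too few cells collected in the well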;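 also: signal is porphyrin accumulated inside mitochondria; 100% equals median channel fluorescence of DMSO control wells; lower ratio means ABCB6 inhibition with less porphyrin fluorescence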
MC4R antag cAMP = MC4R antagonists of cAMP signaling, primary screen, cell-based, TR-FRET, antagonist arm of biased-ligand search | Melanocortin receptor 4 (Homo sapiens), P32245 | MC4R-expressing cells, MTII-stimulated cAMP, LANCE TR-FRET | inhibition, % at 6.5 µM | 0.48% of 360,000 active;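 active = inhibition above its plate's cutoff, the mean of tested wells on that plate plus 3 SD, cut at about 29% in these data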;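 also: 0% = Melanotan II alone and 100% = Melanotan II plus saturating MCL0020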
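System: U2OS-MC4R stable cell line; Technique: Eu-cAMP/anti-cAMP TR-FRET, emission 671 nm; Repeats: single well per compound; Also added: Melanotan II; Dosing: one concentration, 6.5 µM nominal; Schedule: 30-min compound, 1-h challenge, 1-h detection, room temperature.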
hiPSC survival = enhancers of single-cell hiPSC survival, primary screen, ATPlite luminescence; 0.044% of 360,000 active; 100% = ROCK inhibitor wells, 0% = DMSO; survival enhancement, % at 20 µM; in the data active = survival enhancement above about 18%;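 also: cells exposed to compounds for 16 hours before the ATP read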
MC4R barr agon = MC4R agonists recruiting beta-arrestin, primary screen, cell-based, luminescence, agonist arm of biased-ligand search; activation, % at 8.9 µM; AID 540308, 2011; U2OS MC4R beta-arrestin complementation; percent of melanotan II response, DMSO zero; 0.98% of 360,000 active;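 active = activation above a per-plate cutoff, the mean activation of sample wells on that plate plus 3 SD, cut at about 8% in these data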
TbMetRS inhib = T. brucei MetRS inhibitors, primary screen, biochemical, luminescence; methionyl-tRNA synthetase (Trypanosoma brucei brucei); purified T. brucei MetRS, ATP depletion, Kinase-Glo luminescence; inhibition, % at 11.9 µM; 0.4% of 360,000 active; AID 624268, 2012;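 active = inhibition above a per-plate cutoff of the control wells' mean inhibition plus 3 SD, cut at about 5.5% in these data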;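 also: 0% = DMSO wells median and 100% = median of wells with control inhibitor compound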
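System: purified T. brucei MetRS enzyme / Detection: Kinase-Glo luciferase luminescence reporting remaining unconsumed ATP / Medium: HEPES buffer with MgCl2, KCl, DTT, spermine, BSA, pyrophosphatase / Replication: singlicate, one well per compound / Evaluation: percent inhibition relative to median high and low control wells / Schedule: 2 h aminoacylation at 25 °C after 15 min preincubation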
Exocytosis inh = LAMP-1 surface exposure blockers, TALL-104 cells – cell-based, flow cytometry, MLPCN library, primary screen | TALL-104 LAMP-1 surface exposure; cells stimulated with thapsigargin and PMA | inhibition, % at 10 µM | 0.66% of 360,000 active | AID 651702, 2012;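 active = inhibition above about 55%, limit read from the data; inconclusive = no clear call, values can overlap the other calls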
MC4R barr conf = MC4R beta-arrestin agonists, retest, confirmation, cell-based, luminescence, U2OS; shares compounds with MC4R barr agon; activation, % at 8.9 µM; 31% of 2,400 active; U2OS MC4R beta-arrestin recruitment; scaled DMSO 0%, Melanotan II 100%;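 active = mean activation across replicates above the hit cutoff set in the earlier primary screen, cut at about 8% in these data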
MOR DOR agonist = agonists of MOR-DOR heterodimerization, counter-screen for MC4R biased agonist project, cell-based, luminescence; shares compounds with MC4R barr agon; U2OS PathHunter beta-arrestin, beta-gal luminescence; percent of deltorphin B response, DMSO zero; activation, % at 9.2 µM; 5.8% of 2,400 active;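 active = mean activation across replicates exceeds the hit threshold derived in the earlier primary screen, cut at about 18% in these data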;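 also: 100% = deltorphin B at 0.9 µM final and 0% = DMSO alone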
* hit, by the source's call; ? = inconclusive; · = not tested or not shown.

SMILES	ABCB6 inh 2	MC4R antag cAMP	hiPSC survival	MC4R barr agon	TbMetRS inhib	Exocytosis inh	MC4R barr conf	MOR DOR agonist
C=CC[C@H](CC(=O)NCCO)C(=O)N[C@H](COC(=O)[C@H](CC=C)CC(=O)OC(C)(C)C)Cc1c[nH]c2ccccc12	100.0	15.3	-2.4	-2.8	-1.4	-1.2	·	·
CCn1c(COc2ccc3c(c2)OCO3)nnc1SCC(=O)c1ccc(Cl)cc1	76.0	-7.3	-2.1	9.9*	-0.6	-5.6	1.7	3.9
O=C(COC(=O)c1sc2ccccc2c1Cl)Nc1ncc(Cl)cc1Cl	109.0	-4.9	-2.7	26.6*	-0.3	1.3	-1.9	3.6
COc1cccc(-c2cnc3c(NC=O)cc(-c4ccc(S(C)(=O)=O)cc4)cn23)c1	96.0	-16.8	-1.6	5.8	0.2	-12.3	·	·
CSc1cc(-c2ccccc2)n(Cc2c(Cl)cccc2Cl)c(=O)c1C#N	98.0	0.4	0.3	-0.7	-0.6	4.2	·	·
Cc1ccc(CS(=O)(=O)c2ccc(C(=O)N3CCN(c4ccccn4)CC3)cc2[N+](=O)[O-])cc1	91.0	5.9	-0.6	-2.4	-0.8	0.5	·	·
O=C(NN=Cc1ccccc1Cl)c1cccc2ccccc12	91.0	7.4	3.4	-0.1	-0.3	-0.2	·	·
COc1cc2c(cc1OC)CN(S(=O)(=O)c1ccc(Cl)nc1)CC2	99.0	1.2	-0.2	-0.9	-0.5	3.7	·	·
CCOc1ccccc1C1NC(=O)NC(C)=C1C(=O)OC1CCCCC1 (stereo unspecified)	102.0	7.2	0.3	1.5	-0.3	-5.3	·	·
Cc1ccccc1C(=O)c1cccn1CC(=O)NCCCN1CCCCC1	100.0	6.4	0.4	0.3	0.0	-5.6	·	·
Cc1ccc2nc(SCC(=O)Nc3cc(C)on3)c(C)cc2c1	86.0	-0.8	0.9	11.1*	-0.5	0.3	6.8	4.7
O=C(COC(=O)c1ccccc1NC(=O)c1ccco1)NCCC1=CCCCC1	112.0	-1.2	7.2	14.3*	-0.6	-3.8	2.0	4.4
O=C(CSc1ncn[nH]1)NN(c1ccccc1)c1ccccc1	101.0	-1.1	2.0	-1.5	-0.3	-1.5	·	·
CC(C)N(Cc1ccccc1)C(=O)COC(=O)c1ccc(S(=O)(=O)N2CCOCC2)cc1	98.0	15.1	-0.2	-1.3	0.3	10.4	·	·
Fc1cc(Br)ccc1Nc1nc2ccccc2n2nnnc12	108.0	-1.0	1.7	13.8*	0.2	7.7	9.6*	4.5
O=C(CSc1nc(-c2ccccc2)cs1)Nc1nccs1	97.0	-4.8	-2.3	19.2*	-0.6	-0.2	-0.2	8.9
COc1ccc(NC(=O)COC(=O)c2cc(C)oc2C)c([N+](=O)[O-])c1	97.0	8.5	-0.3	22.9*	-0.4	0.2	2.8	11.4
COc1ccc(NC(=O)c2ccccc2S(=O)c2ccccc2C#N)cc1 (stereo unspecified)	83.0	-5.2	1.7	-1.0	-0.3	-0.5	·	·
O=C(COc1ccccc1)N1CCCCCCC1	98.0	5.0	-0.1	-0.6	1.5	-1.5	·	·
CC(=O)Nc1cc(-c2ccsc2)cn2c(-c3ccc(F)cc3)cnc12	92.0	-3.7	-2.2	18.4*	-0.3	-0.1	13.4*	4.0
Cc1ccc(NC(=O)c2ccccc2OCC(=O)c2ccc(F)cc2)cc1	95.0	1.9	-2.3	50.8*	-0.4	43.9	18.4*	8.3
